What was measured:
Assay type in all cases: functional
[1] = tested on: SR; test: Growth inhibition of human SR cells assessed as cell growth at 0.01 uM incubated for 48 hrs by sulforhodamine B assay relative to control; settings: read-out: Activity
[2] = tested on: Malme-3M; test: Growth inhibition of human Malme-3M cells incubated for 48 hrs by sulforhodamine B assay
Method in brief: (§1)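 NCI60 panel at the NCI Developmental Therapeutics Program. Only compounds active in the 10 µM screen went to dose-response testing. GI50, the concentration giving 50% of maximal inhibition of proliferation, and TGI, the concentration giving total growth inhibition, were derived from the dose-response curves.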

[3] = tested on: SN12C; test: Growth inhibition of human SN12C cells assessed as cell growth at 1 uM incubated for 48 hrs by sulforhodamine B assay relative to control; settings: read-out: Activity
[4] = tested on: K562; test: Growth inhibition of human K562 cells assessed as cell growth at 100 uM incubated for 48 hrs by sulforhodamine B assay relative to control; settings: read-out: Activity
[5] = tested on: HT-29; test: Growth inhibition of human HT-29 cells incubated for 48 hrs by sulforhodamine B assay; method in brief: as §1
[6] = tested on: KM12; test: Growth inhibition of human KM12 cells assessed as cell growth at 100 uM incubated for 48 hrs by sulforhodamine B assay relative to control; settings: read-out: Activity
[7] = tested on: NCI-H460; test: Growth inhibition of human NCI-H460 cells assessed as cell growth at 0.01 uM incubated for 48 hrs by sulforhodamine B assay relative to control; settings: read-out: Activity
[8] = tested on: RXF 393; test: Growth inhibition of human RXF 393 cells assessed as cell growth at 1 uM incubated for 48 hrs by sulforhodamine B assay relative to control; settings: read-out: Activity
[9] = tested on: OVCAR-5; test: Growth inhibition of human OVCAR-5 cells assessed as cell growth at 0.1 uM incubated for 48 hrs by sulforhodamine B assay relative to control; settings: read-out: Activity
[10] = tested on: MOLT-4; test: Growth inhibition of human MOLT-4 cells assessed as cell growth at 100 uM incubated for 48 hrs by sulforhodamine B assay relative to control; settings: read-out: Activity
[11] = tested on: OVCAR-4; test: Growth inhibition of human OVCAR-4 cells assessed as cell growth at 0.01 uM incubated for 48 hrs by sulforhodamine B assay relative to control; settings: read-out: Activity
[12] = tested on: NCI-H522; test: Growth inhibition of human NCI-H522 cells assessed as cell growth at 100 uM incubated for 48 hrs by sulforhodamine B assay relative to control; settings: read-out: Activity
[13] = tested on: TK-10; test: Growth inhibition of human TK-10 cells assessed as cell growth at 100 uM incubated for 48 hrs by sulforhodamine B assay relative to control; settings: read-out: Activity
[14] = tested on: OVCAR-3; test: Growth inhibition of human OVCAR-3 cells assessed as cell growth at 100 uM incubated for 48 hrs by sulforhodamine B assay relative to control; settings: read-out: Activity
[15] = tested on: OVCAR-8; test: Growth inhibition of human OVCAR-8 cells assessed as cell growth at 0.01 uM incubated for 48 hrs by sulforhodamine B assay relative to control; settings: read-out: Activity
[16] = tested on: SR; test: Growth inhibition of human SR cells assessed as cell growth at 1 uM incubated for 48 hrs by sulforhodamine B assay relative to control; settings: read-out: Activity
[17] = tested on: ACHN; test: Growth inhibition of human ACHN cells assessed as cell growth at 100 uM incubated for 48 hrs by sulforhodamine B assay relative to control; settings: read-out: Activity
[18] = tested on: HCT-15; test: Growth inhibition of human HCT-15 cells assessed as cell growth at 1 uM incubated for 48 hrs by sulforhodamine B assay relative to control; settings: read-out: Activity
[19] = tested on: UACC-257; test: Growth inhibition of human UACC-257 cells incubated for 48 hrs by sulforhodamine B assay
Method in brief: (§2)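 NCI DTP 60-line human tumour panel. Dose-response curves were run only for ligands active in the initial 10 µM screen. GI50 (concentration giving 50% of maximal inhibition of proliferation) and TGI (concentration giving total growth inhibition) were derived from these curves.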

[20] = tested on: Hs-578T; test: Growth inhibition of human Hs-578T cells assessed as cell growth at 0.1 uM incubated for 48 hrs by sulforhodamine B assay relative to control; settings: read-out: Activity
[21] = tested on: HOP-62; test: Growth inhibition of human HOP-62 cells assessed as cell growth at 0.1 uM incubated for 48 hrs by sulforhodamine B assay relative to control; settings: read-out: Activity
[22] = tested on: DU-145; test: Growth inhibition of human DU-145 cells assessed as cell growth at 0.1 uM incubated for 48 hrs by sulforhodamine B assay relative to control; settings: read-out: Activity
Method in brief: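 NCI Developmental Therapeutics Program NCI60 panel. Compounds that were active in the 10 µM one-dose screen went on to dose–response testing. Growth at each concentration is expressed relative to untreated control (100%). GI50 (concentration giving 50% of maximal inhibition of proliferation) and TGI (concentration giving total growth inhibition) were derived from the curves.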

[23] = tested on: T47D; test: Growth inhibition of human T47D cells incubated for 48 hrs by sulforhodamine B assay; settings: for CC50: read-out: LC50 (the source's name); method in brief: as §2
[24] = tested on: MDA-MB-231; test: Growth inhibition of human MDA-MB-231 cells assessed as cell growth at 100 uM incubated for 48 hrs by sulforhodamine B assay relative to control; settings: read-out: Activity
[25] = tested on: MOLT-4; test: Growth inhibition of human MOLT-4 cells assessed as cell growth at 0.1 uM incubated for 48 hrs by sulforhodamine B assay relative to control; settings: read-out: Activity
[26] = tested on: SF-295; test: Growth inhibition of human SF-295 cells assessed as cell growth at 1 uM incubated for 48 hrs by sulforhodamine B assay relative to control; settings: read-out: Activity
[27] = tested on: OVCAR-4; test: Growth inhibition of human OVCAR-4 cells assessed as cell growth at 100 uM incubated for 48 hrs by sulforhodamine B assay relative to control; settings: read-out: Activity
[28] = tested on: IGROV-1; test: Growth inhibition of human IGROV-1 cells incubated for 48 hrs by sulforhodamine B assay; method in brief: as §1
[29] = tested on: HCT-15; test: Growth inhibition of human HCT-15 cells assessed as cell growth at 0.01 uM incubated for 48 hrs by sulforhodamine B assay relative to control; settings: read-out: Activity
[30] = tested on: NCI-H460; test: Growth inhibition of human NCI-H460 cells assessed as cell growth at 0.1 uM incubated for 48 hrs by sulforhodamine B assay relative to control; settings: read-out: Activity
[31] = tested on: SK-MEL-2; test: Growth inhibition of human SK-MEL-2 cells assessed as cell growth at 0.01 uM incubated for 48 hrs by sulforhodamine B assay relative to control; settings: read-out: Activity
[32] = tested on: MDA-MB-435; test: Growth inhibition of human MDA-MB-435 cells assessed as cell growth at 0.1 uM incubated for 48 hrs by sulforhodamine B assay relative to control; settings: read-out: Activity
[33] = tested on: SN12C; test: Growth inhibition of human SN12C cells incubated for 48 hrs by sulforhodamine B assay; settings: for CC50: read-out: LC50 (the source's name); method in brief: as §2
[34] = tested on: SK-MEL-5; test: Growth inhibition of human SK-MEL-5 cells assessed as cell growth at 0.01 uM incubated for 48 hrs by sulforhodamine B assay relative to control; settings: read-out: Activity
[35] = tested on: UACC-257; test: Growth inhibition of human UACC-257 cells assessed as cell growth at 0.1 uM incubated for 48 hrs by sulforhodamine B assay relative to control; settings: read-out: Activity

## CCc1ccccc1NC(=O)c1sc2nc3c(cc2c1N)C(=O)CCC3
[1]
  growth at 0.01 µM: 100%
[2]
  GI50: 26.2 µM
  LC50: > 100 µM
  TGI: ≥ 100 µM
[3]
  growth at 1 µM: 40%
[4]
  growth at 100 µM: 13%
[5]
  GI50: 0.372 µM
  LC50: > 100 µM
  TGI: 29.5 µM
[6]
  growth at 100 µM: 13%
[7]
  growth at 0.01 µM: 100%
[8]
  growth at 1 µM: -8%
[9]
  growth at 0.1 µM: 83%
[10]
  growth at 100 µM: 31%
[11]
  growth at 0.01 µM: 89%
[12]
  growth at 100 µM: 19%
[13]
  growth at 100 µM: 13%
[14]
  growth at 100 µM: -36%
[15]
  growth at 0.01 µM: 98%
[16]
  growth at 1 µM: 20%
[17]
  growth at 100 µM: 10%
[18]
  growth at 1 µM: 30%
[19]
  GI50: 19.9 µM
  LC50 (concentration killing 50% of cells): > 100 µM
  TGI: > 100 µM
[20]
  growth at 0.1 µM: 80%
[21]
  growth at 0.1 µM: 82%
[22]
  growth at 0.1 µM: 103%
[23]
  GI50: 0.431 µM
  TGI: ≥ 100 µM
  CC50: > 100 µM
[24]
  growth at 100 µM: 4%
[25]
  growth at 0.1 µM: 103%
[26]
  growth at 1 µM: 13%
[27]
  growth at 100 µM: 8%
[28]
  GI50: 13.7 µM
  LC50: > 100 µM
  TGI: > 100 µM
[29]
  growth at 0.01 µM: 93%
[30]
  growth at 0.1 µM: 98%
[31]
  growth at 0.01 µM: 108%
[32]
  growth at 0.1 µM: 29%
[33]
  GI50: 0.676 µM
  TGI: > 100 µM
  CC50: > 100 µM
[34]
  growth at 0.01 µM: 96%
[35]
  growth at 0.1 µM: 79%

## Cc1ccc(NC(=O)c2sc3nc4c(cc3c2N)C(=O)CCC4)cc1C
[1]
  growth at 0.01 µM: 106%
[2]
  LC50: > 100 µM
  TGI: > 100 µM
[3]
  growth at 1 µM: 41%
[4]
  growth at 100 µM: -4%
[5]
  GI50: 0.399 µM
  LC50: > 100 µM
  TGI: ≥ 100 µM
[6]
  growth at 100 µM: 9%
[7]
  growth at 0.01 µM: 102%
[8]
  growth at 1 µM: -11%
[9]
  growth at 0.1 µM: 87%
[10]
  growth at 100 µM: -6%
[11]
  growth at 0.01 µM: 94%
[12]
  growth at 100 µM: -13%
[13]
  growth at 100 µM: 47%
[14]
  growth at 100 µM: -23%
[15]
  growth at 0.01 µM: 97%
[16]
  growth at 1 µM: 25%
[17]
  growth at 100 µM: 12%
[18]
  growth at 1 µM: 32%
[19]
  LC50 (concentration killing 50% of cells): > 100 µM
  TGI: > 100 µM
[20]
  growth at 0.1 µM: 88%
[21]
  growth at 0.1 µM: 86%
[22]
  growth at 0.1 µM: 101%
[23]
  GI50: 0.444 µM
  TGI: ≥ 100 µM
  CC50: > 100 µM
[24]
  growth at 100 µM: 24%
[25]
  growth at 0.1 µM: 106%
[26]
  growth at 1 µM: 17%
[27]
  growth at 100 µM: 18%
[28]
  GI50: 1.09 µM
  LC50: > 100 µM
  TGI: > 100 µM
[29]
  growth at 0.01 µM: 95%
[30]
  growth at 0.1 µM: 102%
[31]
  growth at 0.01 µM: 105%
[32]
  growth at 0.1 µM: 60%
[33]
  GI50: 0.675 µM
  TGI: > 100 µM
  CC50: > 100 µM
[34]
  growth at 0.01 µM: 95%
[35]
  growth at 0.1 µM: 92%

Reference: ChEMBL document CHEMBL4715736, “Identification of anticancer agents based on the thieno[2,3-b]pyridine and 1H-pyrazole molecular scaffolds” (2016)
